RAD52 anneal inh: RAD52 (human) annealing inhibition; recombinant RAD52 DNA annealing, FRET fluorescence; inhibition, % at 18.7 µM; 360,000 compounds, 0.46% hits; AID 651710;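 active = every replicate showing at least 50% inhibition; inconclusive = mean inhibition at least 50% but not in every replicate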
AF4-AF9 inh: inhibitors of human MLL-AF4/AF9 interaction | P42568 | 350,000 compounds, 0.47% hits | AlphaScreen, biotin-AF4 peptide binding to FLAG-AF9 | inhibition, % at 10 µM | AID 651704;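 active = every replicate reaching a set inhibition limit, whatever the replicate mean, cut at about 25% in these data; inconclusive = mean inhibition reaches that limit but some replicates miss it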;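 note: 0% = plate neutral control median and 100% = total signal loss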
INS-1E GSIS act: primary screen for activators of insulin secretion dependent on glucose, INS-1E cells, GLuc reporter luminescence | activation, % at 16.6 µM | INS-1E GLuc reporter insulin secretion, 2-3 h | 370,000 compounds, 0.61% hits;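 active = lowest replicate activation of at least 40%, so every replicate reaches that level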;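 note: 0% = median of neutral control wells and 100% = median of IBMX positive control wells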
S100A4 MyoIIA: inhibitors of human S100A4 binding to myosin IIA peptide. P26447. S100A4/TAMRA-MyoIIA peptide fluorescence polarization. inhibition, % at 10.7 µM. 360,000 compounds, 0.14% hits;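 active = mean inhibition of at least 70% across replicates, with every replicate also reaching that level; inconclusive = mean inhibition reaches 70% but some replicates fall short; inactive = mean inhibition below 70%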
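Test system – S100A4 monomer (human) · Compound – single-point compound testing · Schedule – 5 min incubation before reading · Probe or stimulus – TAMRA-labelled myosin IIA heavy-chain peptide probe, 5 nM · Benchmarks – neutral control DMSO, positive control TFP · Medium – Calcium-containing HEPES buffer, pH 7.2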
RAD54 inh: inhibitors of human RAD54 branch migration | 360,000 compounds, 0.14% hits | RAD54 Holliday junction branch migration, FAM/BHQ fluorescence | Q92698 | inhibition, % at 10.4 µM;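 active = mean normalized replicate activity at least 40 and at least half of replicates scoring 40 or more; inconclusive = only one of the two criteria met; inactive = mean below 40 and under half of replicates reaching 40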;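 note: 0% = median of neutral control wells and 100% = median of positive control wells; inhibitors cause a drop in the FAM fluorescence signal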
Target sequence (Q92698 whole entry, looked up): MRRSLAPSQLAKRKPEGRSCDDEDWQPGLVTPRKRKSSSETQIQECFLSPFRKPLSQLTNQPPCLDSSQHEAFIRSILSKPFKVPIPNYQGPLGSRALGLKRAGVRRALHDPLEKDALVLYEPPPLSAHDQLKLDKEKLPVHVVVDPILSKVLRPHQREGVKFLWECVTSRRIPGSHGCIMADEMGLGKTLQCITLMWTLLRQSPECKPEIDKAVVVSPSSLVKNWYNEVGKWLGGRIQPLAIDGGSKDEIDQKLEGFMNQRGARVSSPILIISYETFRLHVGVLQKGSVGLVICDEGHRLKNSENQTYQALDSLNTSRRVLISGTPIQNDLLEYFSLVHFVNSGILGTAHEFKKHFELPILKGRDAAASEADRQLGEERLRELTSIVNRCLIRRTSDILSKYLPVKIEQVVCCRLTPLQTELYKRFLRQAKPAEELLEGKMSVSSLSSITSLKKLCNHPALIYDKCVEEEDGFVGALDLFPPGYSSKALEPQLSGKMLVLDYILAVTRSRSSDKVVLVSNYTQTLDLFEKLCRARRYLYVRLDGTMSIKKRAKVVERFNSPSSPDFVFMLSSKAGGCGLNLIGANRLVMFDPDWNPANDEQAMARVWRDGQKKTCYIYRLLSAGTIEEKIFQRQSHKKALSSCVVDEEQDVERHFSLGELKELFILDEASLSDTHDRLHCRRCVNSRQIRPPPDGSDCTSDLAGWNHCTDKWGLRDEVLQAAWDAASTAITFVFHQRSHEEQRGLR
Alpha interfer: counter-screen: AlphaScreen signal interference | AC50, µM (series often up to 12 µM), for the others: at the top dose activity change, negative = inhibition | shares compounds with AF4-AF9 inh | 530 compounds, 45% hits | signal luminescence; cut-off not given, nearly all actives have AC50 up to about 14 µM
The depositor's hits bear a star. Sampled rows, rich in hits. Any-hit rate of the full collection: about 1.3%.

COC(=O)C1=C(C)N(Cc2ccc(C(F)(F)F)cc2)C(=NCc2ccc(OC)cc2)NC1c1cccc(Cl)c1 (centres undefined) was read as RAD52 anneal inh -16, AF4-AF9 inh 1 and S100A4 MyoIIA 1.
`CC(C)(C)OC(=O)N1CCCN(C(c2ccnc3ccccc23)c2nnnn2-c2ccc3c(c2)OCCO3)CC1` (centres undefined) gave RAD52 anneal inh -13, AF4-AF9 inh 36*, INS-1E GSIS act 10, S100A4 MyoIIA 0 and Alpha interfer -22%.
COC1=C(Nc2ccccc2OC)C(=O)c2ccccc2C1=O was read as RAD52 anneal inh -9, AF4-AF9 inh 50*, INS-1E GSIS act 4, S100A4 MyoIIA -7, RAD54 inh -3 and Alpha interfer 7.9µM*.
Screening O=C([C@H]1[C@H](CO)[C@H]2Cn3c(ccc(-c4ccncc4)c3=O)[C@@H]1N2Cc1ccccc1)N1CCOCC1 returned RAD52 anneal inh -1, AF4-AF9 inh -2, INS-1E GSIS act -4, S100A4 MyoIIA -5 and RAD54 inh -2.
O=C(Cc1cccnc1)N1CC(=O)N2[C@H](C1)[C@H](c1ccc(C3=CCCC3)cc1)[C@@H]2CO was read as RAD52 anneal inh 10, AF4-AF9 inh 37*, INS-1E GSIS act -5, S100A4 MyoIIA 6 and Alpha interfer -19%.
`COCC#Cc1ccc([C@H]2[C@@H](CO)N3CCCCN(S(=O)(=O)c4ccccc4F)C[C@@H]23)cc1` gave RAD52 anneal inh -8, AF4-AF9 inh -4, INS-1E GSIS act 11, S100A4 MyoIIA 6 and RAD54 inh -17.
CN1CCCC1CCNc1ccc2oc3ccccc3c(=O)c2c1 (centres undefined) was read as RAD52 anneal inh 28, AF4-AF9 inh 9 and S100A4 MyoIIA 0.
`C[C@H]1CN([C@@H](C)CO)C(=O)c2cc(-c3ccc(F)cc3)cnc2O[C@@H]1CN(C)C(=O)CN(C)C` gave RAD52 anneal inh 0, AF4-AF9 inh 0, INS-1E GSIS act 15, S100A4 MyoIIA 1 and RAD54 inh 5.
CC1C/C(=C/c2cccs2)C(=O)/C(=C/c2cccs2)C1 (centres undefined) was read as RAD52 anneal inh -76, AF4-AF9 inh inconclusive, INS-1E GSIS act -26, S100A4 MyoIIA 6 and Alpha interfer -20%.
Screening COc1ccc(C#Cc2ccc3c(c2)[C@H]2[C@H](CCN2C(=O)c2ccncc2)[C@@H](CO)N3)cc1 returned RAD52 anneal inh 51*, AF4-AF9 inh 34*, INS-1E GSIS act -8, S100A4 MyoIIA -5 and Alpha interfer 13µM*.
Screening CC(C)NC(=O)Nc1ccc2c(c1)C(=O)N([C@@H](C)CO)C[C@@H](C)[C@@H](CN(C)C(=O)Cc1ccccc1)OCCCC[C@H](C)O2 returned INS-1E GSIS act 29.
For CCN1C(=O)/C(=C\C(=O)c2cccs2)c2cc(Br)ccc21 the results were RAD52 anneal inh -2, AF4-AF9 inh 37*, INS-1E GSIS act 15, S100A4 MyoIIA 3 and Alpha interfer 0%.
Screening CN(C)c1ccc(NC(=S)c2ccccn2)cc1 returned RAD52 anneal inh -12, AF4-AF9 inh 49*, INS-1E GSIS act -18, S100A4 MyoIIA 1, RAD54 inh -1 and Alpha interfer -25%.
`Cc1ccc(N2CCOCC2)c2c1C(=O)c1ccccc1C2=O` gave RAD52 anneal inh 20, AF4-AF9 inh 64*, INS-1E GSIS act 20, S100A4 MyoIIA -2 and Alpha interfer 10µM*.
Cc1ccc(S(=O)(=O)/N=C2\C=C(Nc3cccc(C(=O)O)c3)C(=O)c3ccccc32)cc1 was read as RAD52 anneal inh 2, AF4-AF9 inh 8, INS-1E GSIS act -14, S100A4 MyoIIA -3 and RAD54 inh 5.
For CCNC[C@@H]1[C@H](c2ccccc2)[C@H](CO)N1C(=O)Cc1ccccn1 the results were RAD52 anneal inh -33, AF4-AF9 inh 2, INS-1E GSIS act 8, S100A4 MyoIIA 22 and RAD54 inh -4.
For CN(C(=O)c1ccc(NC(=O)Cc2ccc(NC(=O)C3CCN(C(=O)c4ccccc4)CC3)cc2)cc1)C1CC1 the results were RAD52 anneal inh -173, AF4-AF9 inh 38*, INS-1E GSIS act -15, S100A4 MyoIIA 3, RAD54 inh -2 and Alpha interfer -15%.
Screening COc1ccc(CNC(=O)C[C@H]2C[C@H]3c4cc(NC(=O)CC5CC5)ccc4O[C@H]3[C@H](CO)O2)cc1 returned INS-1E GSIS act -3 and RAD54 inh -16.
For O=C(Nc1ccc(N2CCCCCC2)cc1)c1ccccc1Cl the results were RAD52 anneal inh -6, AF4-AF9 inh 22, INS-1E GSIS act 11, S100A4 MyoIIA -3 and RAD54 inh 3.
`C/C=C/c1cnc2c(c1)C(=O)N([C@H](C)CO)C[C@H](C)[C@H](CN(C)C(=O)Nc1ccc(OC)cc1)O2` gave RAD52 anneal inh -5, AF4-AF9 inh -3, INS-1E GSIS act -6, S100A4 MyoIIA -8 and RAD54 inh -3.
For CNC[C@@H]1Oc2ccc(NC(=O)Cc3cn(C)c4ccccc34)cc2C(=O)N([C@@H](C)CO)C[C@@H]1C the results were INS-1E GSIS act 14.
For O=[N+]([O-])c1cc(CN2CCCC2)ccc1Sc1ccc(Cl)cc1 the results were RAD52 anneal inh 5, AF4-AF9 inh 34*, INS-1E GSIS act -6, S100A4 MyoIIA -4 and Alpha interfer -32%.
Screening Cc1ccc(S(=O)(=O)NCC[C@@H]2CC[C@H](NC(=O)C3CCOCC3)[C@H](CO)O2)cc1 returned RAD52 anneal inh 18, AF4-AF9 inh 1, INS-1E GSIS act -5, S100A4 MyoIIA 1 and RAD54 inh -2.
Screening Cc1[nH]c2ccccc2c1N=Nc1ccccc1F returned RAD52 anneal inh 3, AF4-AF9 inh 41*, INS-1E GSIS act -31, S100A4 MyoIIA -1 and Alpha interfer 8µM*.
For Oc1c(C(c2ccccc2Cl)N2CCCC2)ccc2cccnc12 (centres undefined) the results were RAD52 anneal inh -30, AF4-AF9 inh 91*, INS-1E GSIS act 1, S100A4 MyoIIA -5 and Alpha interfer 2.1µM*.
`CC1CCC(C(C)C)C(OC(=O)Cn2c(-c3ccc(Cl)cc3)[n+](C)c3ccccc32)C1` (centres undefined) gave RAD52 anneal inh 43, AF4-AF9 inh 17, INS-1E GSIS act 88, S100A4 MyoIIA -1 and RAD54 inh 26.
Screening COc1ccccc1Nc1c2c(nc3ccc(N)cc13)CCCC2 returned RAD52 anneal inh 13, AF4-AF9 inh 61*, INS-1E GSIS act 65*, S100A4 MyoIIA -3, RAD54 inh 11 and Alpha interfer -21%.
